Assay results from ChEMBL document CHEMBL1157759, “Discovery of GS-9131: Design, synthesis and optimization of amidate prodrugs of the novel nucleoside phosphonate HIV reverse transcriptase (RT) inhibitor GS-9148” (Bioorg Med Chem, 2010).

How the values were obtained:
[1] = tested on: Human immunodeficiency virus 1; assay: Antiviral activity against HIV1 3B infected in human MT2 cells assessed as inhibition of virus-induced cytopathic effect after 5 days by XTT assay; format: functional, organism-based
[2] = Half life in human intestine S9 fraction at 2 uM by LC/MS/MS analysis
[3] = Half life in dog intestine S9 fraction at 2 uM by LC/MS/MS analysis; conditions: for half-life at 2 µM: intestine S9 fraction, t1/2
[4] = tested on: PBMC; assay: Metabolic stability in cathepsin A-overexpressing human PBMC assessed as compound degradation per ug of protein at 10 uM after 120 mins by scintillation counting; conditions: 2 h, 30 µM
[5] = Half life in dog hepatocytes at 2 uM by LC/MS/MS analysis; conditions: for t1/2: 2 µM; for half-life at 2 µM: t1/2
[6] = Half life in human hepatocytes at 2 uM by LC/MS/MS analysis; conditions: t1/2
[7] = Cytotoxicity against human MT2 cells after 5 days by XTT assay
[8] = Hydrolytic stability assessed as compound degradation per ug of protein at 10 uM after 90 mins by scintillation counting in presence of human recombinant cathepsin A; conditions: 1.5 h
[9] = tested on: PBMC; assay: Drug metabolism in Beagle dog PBMC assessed as 5-[(6-Amino-purin-9-yl)-4-fluoro-2,5-dihydro-furan-2-yloxymethyl] phosphonic acid diphosphate level after 5 hrs; format: ADME, cell-based, Canis lupus familiaris
In short: (§1)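 Beagle dogs were given a single oral dose of 3 mg/kg. The prodrug was followed in plasma. The parent diacid and its active diphosphate metabolite were followed inside isolated PBMCs over time after dosing. Plasma half-life and PBMC-to-plasma levels were derived from these time-course profiles.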

[10] = biological target: T1, DNA polymerase subunit gamma-1 (Homo sapiens) (UniProt P54098); assay: Inhibition of human recombinant DNA polymerase gamma by scintillation counting
T1 sequence (whole entry): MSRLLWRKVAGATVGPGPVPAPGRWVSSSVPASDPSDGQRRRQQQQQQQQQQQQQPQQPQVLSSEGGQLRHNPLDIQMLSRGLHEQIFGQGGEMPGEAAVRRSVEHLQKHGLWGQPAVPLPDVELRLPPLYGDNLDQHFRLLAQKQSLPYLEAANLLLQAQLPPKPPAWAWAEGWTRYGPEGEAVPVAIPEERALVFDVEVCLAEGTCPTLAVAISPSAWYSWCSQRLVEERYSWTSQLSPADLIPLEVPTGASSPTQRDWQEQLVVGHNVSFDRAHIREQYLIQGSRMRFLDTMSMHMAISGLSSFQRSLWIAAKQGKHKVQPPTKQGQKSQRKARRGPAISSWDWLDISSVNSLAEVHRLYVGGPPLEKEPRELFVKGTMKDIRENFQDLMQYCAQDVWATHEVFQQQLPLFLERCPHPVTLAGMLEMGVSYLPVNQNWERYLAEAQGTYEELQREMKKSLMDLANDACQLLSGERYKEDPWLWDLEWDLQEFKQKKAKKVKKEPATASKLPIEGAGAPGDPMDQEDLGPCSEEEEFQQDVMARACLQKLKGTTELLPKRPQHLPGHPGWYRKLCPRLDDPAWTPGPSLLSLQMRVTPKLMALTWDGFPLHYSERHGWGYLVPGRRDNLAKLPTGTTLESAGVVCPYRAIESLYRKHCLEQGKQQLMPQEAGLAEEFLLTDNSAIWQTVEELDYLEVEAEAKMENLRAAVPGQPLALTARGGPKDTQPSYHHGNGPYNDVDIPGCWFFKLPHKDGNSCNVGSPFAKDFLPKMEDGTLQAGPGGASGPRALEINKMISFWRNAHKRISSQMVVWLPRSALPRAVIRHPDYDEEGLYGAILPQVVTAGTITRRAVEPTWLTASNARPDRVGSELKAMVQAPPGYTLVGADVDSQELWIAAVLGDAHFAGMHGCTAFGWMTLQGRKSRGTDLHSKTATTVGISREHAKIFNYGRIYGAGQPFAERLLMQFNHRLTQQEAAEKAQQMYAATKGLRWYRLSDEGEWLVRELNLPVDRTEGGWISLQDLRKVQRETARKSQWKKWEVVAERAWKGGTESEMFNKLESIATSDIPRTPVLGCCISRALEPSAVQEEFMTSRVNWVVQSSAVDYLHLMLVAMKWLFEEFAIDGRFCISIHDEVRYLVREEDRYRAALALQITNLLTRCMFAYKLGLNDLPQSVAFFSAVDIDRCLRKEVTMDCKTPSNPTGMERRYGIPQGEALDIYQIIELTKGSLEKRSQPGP

[11] = Selectivity for inhibition of HIV wild type reverse transcriptase over inhibition of human recombinant DNA polymerase gamma
[12] = biological target: Human immunodeficiency virus type 1 reverse transcriptase (Human immunodeficiency virus 1, UniProt Q72547); assay: Inhibition of HIV1 reverse transcriptase
[13] = Clearance in iv dosed Beagle dog after 24 hrs; conditions: in vivo
[14] = Oral bioavailability in Beagle dog; conditions: in vivo
[15] = Cytotoxicity against human HepG2 cells assessed as inhibition of mitochondrial DNA replication after 14 days; conditions: read-out: MTC50
[16] = Drug metabolism in Beagle dog assessed as ratio of GS-9148 level in PBMC to plasma at 3 mg/kg, po up to 20 mins; format: ADME, organism-based, Canis lupus familiaris; design: dose 3 mg/kg, route oral; conditions: in vivo, 2 h, in the assay text read “up to 2 hrs” for “up to 20 mins”; in short: as §1
[17] = Bioavailability in iv dosed Beagle dog; conditions: in vivo
[18] = Human immunodeficiency virus 1, 3B, MT2, 120 h

Q: Which results are given for `CC(C)OC(=O)[C@H](C)NP(=O)(CO[C@@H]1C=C(F)[C@H](n2cnc3c(N)ncnc32)O1)Oc1ccccc1` (stereo in doubt; 24) [(2S)-ISOPROPYL 2-(((2R,5R)-5-(6-AMINO-9H-PURIN-9-YL)-4-FLUORO-2,5-DIHYDROFURAN-2-YLOXY)(PHENOXY)PHOSPHORYLAMINO)PROPANOATE (ENANTIOMERIC MIX)]?
A: EC50 ([1]; mt2): 9.2 nM; half-life at 2 µM [2]: 106 min; half-life at 2 µM [3]: 15 min; Activity [4]: 20 pmol/min; t1/2 [5]: 103 min; half-life at 2 µM [6]: 159 min; CC50 at 120 h [7]: 139000 nM; Activity [8]: 35000 pmol/min

Q: Which Activity [9] does the source give for `Nc1ncnc2c1ncn2[C@@H]1O[C@H](OCP(=O)(O)OP(=O)(O)OP(=O)(O)O)C=C1F` here?
A: Its Activity is greater than 9 µM.

Q: What about the Activity [10] of the same compound?
A: The Activity was 100 µM.

Q: And the fold change (FC) [11]?
A: Its fold change (FC) is greater than 130.

Q: What about the IC50 [12] of the same compound?
A: The IC50 was 1900 nM.

Q: For `C[C@H](NP(=O)(CO[C@@H]1C=C(F)[C@H](n2cnc3c(N)ncnc32)O1)Oc1ccccc1)C(=O)OC1CCC1` (stereo in doubt; 18r) [(2S)-CYCLOBUTYL 2-((((2R,5R)-5-(6-AMINO-9H-PURIN-9-YL)-4-FLUORO-2,5-DIHYDROFURAN-2-YLOXY)METHYL)(PHENOXY)PHOSPHORYLAMINO)PROPANOATE (ENANTIOMERIC MIX)], which EC50 ([1]; mt2) is on record?
A: The EC50 was 36 nM.

Q: And the half-life at 2 µM [2]?
A: The half-life at 2 µM was 122 min.

Q: And the half-life at 2 µM [3]?
A: The half-life at 2 µM was 25 min.

Q: And the Activity [4]?
A: Its Activity is 7.7 pmol/min.

Q: What about the t1/2 [5] of the same compound?
A: Its t1/2 is 100 min.

Q: What about the clearance at 24 h [13] of the same compound?
A: Its clearance at 24 h is 46 mL/min/kg.

Q: What about the half-life at 2 µM [6] of the same compound?
A: The half-life at 2 µM was 98 min.

Q: What about the CC50 at 120 h [7] of the same compound?
A: The CC50 at 120 h was 57000 nM.

Q: What about the Activity [8] of the same compound?
A: The Activity was 18150 pmol/min.

Q: With `CC(C)COC(=O)[C@H](Cc1ccccc1)NP(=O)(CO[C@@H]1C=C(F)[C@H](n2cnc3c(N)ncnc32)O1)Oc1ccccc1` (some centres not stated) as the compound, how does the EC50 [1, 18] read?
A: The EC50 was 6 nM.

Q: What about the half-life at 2 µM [3] of the same compound?
A: The half-life at 2 µM was 8.3 min.

Q: And the Activity [4]?
A: Its Activity is 31 pmol/min.

Q: What about the half-life at 2 µM [5] of the same compound?
A: Its half-life at 2 µM is 28 min.

Q: What about the clearance at 24 h [13] of the same compound?
A: The clearance at 24 h was 61.7 mL/min/kg.

Q: What about the bioavailability [14] of the same compound?
A: The bioavailability was 2.6%.

Q: And the CC50 at 120 h [7]?
A: Its CC50 at 120 h is 38300 nM.

Q: And the Activity [8]?
A: The Activity was 29655 pmol/min.

Q: For `Nc1ncnc2c1ncn2[C@@H]1O[C@H](OCP(=O)(O)O)C=C1F` [GS-9148], which EC50 [1, 18] is on record?
A: Its EC50 is 10600 nM.

Q: What about the CC50 at 336 h [15] of the same compound?
A: The CC50 at 336 h was greater than 300000 nM.

Q: And the Ratio [16]?
A: Its Ratio is 10.

Q: And the CC50 at 120 h [7]?
A: The CC50 at 120 h was greater than 100000 nM.

Q: Which EC50 ([1]; mt2) does the source give for `C[C@H](NP(=O)(CO[C@@H]1C=C(F)[C@H](n2cnc3c(N)ncnc32)O1)Oc1ccccc1)C(=O)OC1CCC1` (stereo in doubt; 18r(A)) [(2S)-CYCLOBUTYL 2-((((2R,5R)-5-(6-AMINO-9H-PURIN-9-YL)-4-FLUORO-2,5-DIHYDROFURAN-2-YLOXY)METHYL)(PHENOXY)PHOSPHORYLAMINO)PROPANOATE (ENANTIOMERIC MIX)] here?
A: Its EC50 is greater than 45 nM.

Q: And the t1/2 ([3]; s9, 2 µM, 2 µM)?
A: The t1/2 was 32 min.

Q: And the Activity [4]?
A: The Activity was 3.2 pmol/min.

Q: What about the half-life at 2 µM [5] of the same compound?
A: Its half-life at 2 µM is 140 min.

Q: What about the bioavailability [17] of the same compound?
A: Its bioavailability is 9.8%.

Q: What about the Activity [8] of the same compound?
A: The Activity was 2527 pmol/min.

Q: Which clearance at 24 h [13] does the source give for `CC(C)OC(=O)[C@H](C)N[P@](=O)(CO[C@H](C)Cn1cnc2c(N)ncnc21)Oc1ccccc1` [TENOFOVIR ALAFENAMIDE] here?
A: Its clearance at 24 h is 37.2 mL/min/kg.

Q: What about the bioavailability [14] of the same compound?
A: Its bioavailability is 21%.

Q: For `C[C@H](NP(=O)(CO[C@@H]1C=C(F)[C@H](n2cnc3c(N)ncnc32)O1)Oc1ccccc1)C(=O)OC1CCC1.Cl.Cl` (some centres not stated), which EC50 ([1]; mt2) is on record?
A: Its EC50 is 21 nM.

Q: What about the half-life at 2 µM [3] of the same compound?
A: Its half-life at 2 µM is 3.9 min.

Q: What about the Activity [4] of the same compound?
A: The Activity was 19 pmol/min.

Q: And the half-life at 2 µM [5]?
A: The half-life at 2 µM was 52 min.

Q: What about the bioavailability [17] of the same compound?
A: The bioavailability was 18%.

Q: What about the Activity [8] of the same compound?
A: Its Activity is 23997 pmol/min.
